The values that follow come from ChEMBL document CHEMBL4613265, “Novel Human Neutral Sphingomyelinase 2 Inhibitors as Potential Therapeutics for Alzheimer's Disease” (J Med Chem, 2020).

The nature of data set [1]: Stability in mouse liver microsomes assessed as CYP450-mediated metabolism by measuring parent compound remaining at 1 uM measured after 60 mins in presence of NADPH generating system by LC-MS/MS analysis. It counts as ADME. To be noted: 1 h. The procedure, abridged:
(§1)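 Liver microsomes from mouse or human, 0.2 mg/mL, with 1 μM compound (final) in 100 mM potassium phosphate at pH 7.4. Adding microsomes started the reaction; triplicates. After 60 min, quenched with 3 volumes of ice-cold acetonitrile containing internal standard.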
On the technique in general: Liver microsomes are vesicles of endoplasmic reticulum, rich in cytochrome P450 enzymes.

Data set [2] has as its system Cytochrome P450. In words: Stability in human liver microsomes assessed as CYP450-mediated metabolism by measuring parent compound remaining at 1 uM measured after 60 mins in presence of NADPH generating system by LC-MS/MS analysis. It counts as ADME. To be noted: 1 h. The procedure, abridged:
as §1

Data set [3] is described as follows: Stability in mouse liver microsomes assessed as parent compound remaining at 1 uM measured after 60 mins in absence of NADPH by LC-MS/MS analysis. It counts as ADME, Microsome. The note with it: liver microsomes, read-out: Stability. The procedure, abridged:
(§2)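 Cofactor-free control for cofactor-independent degradation. Mouse or human liver microsomes at 0.2 mg/mL, 1 μM compound (final), 100 mM potassium phosphate at pH 7.4, no NADPH regenerating system. Adding microsomes started the reaction; run in triplicate. Sampled at 60 min and quenched with three volumes of ice-cold acetonitrile spiked with internal standard.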

The nature of data set [4]: Stability in human liver microsomes assessed as parent compound remaining at 1 uM measured after 60 mins in absence of NADPH by LC-MS/MS analysis. It counts as ADME, Microsome. The note with it: liver microsomes, read-out: Stability. The procedure, abridged:
as §2

For data set [5], the target named is T1, Sphingomyelin phosphodiesterase 3 (Homo sapiens, UniProt Q9NY59).
T1 sequence (Q9NY59 whole entry): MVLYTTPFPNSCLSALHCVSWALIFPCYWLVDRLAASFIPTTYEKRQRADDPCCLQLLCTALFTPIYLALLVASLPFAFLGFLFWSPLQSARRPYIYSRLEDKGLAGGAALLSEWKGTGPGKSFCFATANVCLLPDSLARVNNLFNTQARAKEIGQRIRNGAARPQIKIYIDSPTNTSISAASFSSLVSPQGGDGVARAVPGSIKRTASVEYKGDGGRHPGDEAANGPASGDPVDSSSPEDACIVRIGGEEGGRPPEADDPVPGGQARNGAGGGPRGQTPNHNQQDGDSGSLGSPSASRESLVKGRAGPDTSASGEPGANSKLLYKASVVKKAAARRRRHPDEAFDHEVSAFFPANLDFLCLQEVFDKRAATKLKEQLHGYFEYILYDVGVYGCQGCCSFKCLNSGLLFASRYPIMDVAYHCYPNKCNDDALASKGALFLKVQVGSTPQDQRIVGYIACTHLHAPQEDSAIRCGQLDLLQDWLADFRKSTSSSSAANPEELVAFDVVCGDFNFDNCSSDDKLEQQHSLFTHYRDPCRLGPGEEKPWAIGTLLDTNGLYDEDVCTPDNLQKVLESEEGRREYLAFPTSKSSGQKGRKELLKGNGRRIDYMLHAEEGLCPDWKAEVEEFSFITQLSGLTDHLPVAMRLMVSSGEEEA
In words: Inhibition of human recombinant full-length nSMase expressed in HEK293 cells using sphingomyelin as substrate measured after 1 hr by alkaline phosphatase, choline oxidase and horseradish peroxidase dependent H2O2 detection-coupled amplex reagent based fluorescence assay.

Data set [6] has as its target Phosphatidylinositol 4-kinase alpha (Homo sapiens) (UniProt P42356). In words: Inhibition of PI4K3alpha (unknown origin).
Data set [7] has as its system HepG2. In words: Cytotoxicity against human HepG2 cells by XTT assay. The format is cell-based. Background: Tetrazolium dyes change colour on reduction, which living cells bring about.
The subject of data set [8] is HL-60. As to the kind of experiment: Cytotoxicity against human HL60 cells by XTT assay. The format is cell-based.
The subject of data set [9] is HeLa S3. In words: Cytotoxicity against human HeLaS3 cells by XTT assay. The format is cell-based.
The subject of data set [10] is CCRF-CEM. In words: Cytotoxicity against human CCRF-CEM cells by XTT assay. It counts as cell-based.
In data set [11] the target is Phosphatidylinositol 4-kinase beta (Homo sapiens, UniProt Q9UBF8). As to the kind of experiment: Inhibition of PI4K3beta (unknown origin).
Chain of Phosphatidylinositol 4-kinase beta (Q9UBF8 whole entry): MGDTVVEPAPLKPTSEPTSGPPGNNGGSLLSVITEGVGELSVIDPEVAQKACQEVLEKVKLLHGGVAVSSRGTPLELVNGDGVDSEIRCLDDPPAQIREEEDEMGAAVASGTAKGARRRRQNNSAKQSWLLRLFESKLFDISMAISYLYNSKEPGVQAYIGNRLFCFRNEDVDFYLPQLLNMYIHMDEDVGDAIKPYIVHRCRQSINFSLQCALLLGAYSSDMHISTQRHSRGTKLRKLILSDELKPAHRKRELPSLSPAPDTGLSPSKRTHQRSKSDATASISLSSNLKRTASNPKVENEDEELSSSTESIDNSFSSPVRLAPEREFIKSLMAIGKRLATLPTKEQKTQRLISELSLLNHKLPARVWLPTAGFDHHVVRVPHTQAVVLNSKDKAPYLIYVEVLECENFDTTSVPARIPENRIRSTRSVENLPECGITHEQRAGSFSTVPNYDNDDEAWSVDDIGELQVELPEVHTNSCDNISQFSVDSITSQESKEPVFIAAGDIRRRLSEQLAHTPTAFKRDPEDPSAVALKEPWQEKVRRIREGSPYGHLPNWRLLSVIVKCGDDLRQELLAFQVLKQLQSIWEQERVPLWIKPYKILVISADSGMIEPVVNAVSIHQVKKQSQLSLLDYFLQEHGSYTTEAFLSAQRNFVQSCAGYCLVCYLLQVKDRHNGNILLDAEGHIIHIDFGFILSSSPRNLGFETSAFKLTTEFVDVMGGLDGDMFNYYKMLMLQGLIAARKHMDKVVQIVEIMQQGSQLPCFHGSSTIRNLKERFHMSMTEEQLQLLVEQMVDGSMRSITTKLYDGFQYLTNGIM

Structures are written as SMILES. pIC50: −log10 of the molar value. The source made the active and inactive calls. No cut-off for these calls is given here.

Chain of Phosphatidylinositol 4-kinase alpha (Homo sapiens) (P42356 whole entry, looked up): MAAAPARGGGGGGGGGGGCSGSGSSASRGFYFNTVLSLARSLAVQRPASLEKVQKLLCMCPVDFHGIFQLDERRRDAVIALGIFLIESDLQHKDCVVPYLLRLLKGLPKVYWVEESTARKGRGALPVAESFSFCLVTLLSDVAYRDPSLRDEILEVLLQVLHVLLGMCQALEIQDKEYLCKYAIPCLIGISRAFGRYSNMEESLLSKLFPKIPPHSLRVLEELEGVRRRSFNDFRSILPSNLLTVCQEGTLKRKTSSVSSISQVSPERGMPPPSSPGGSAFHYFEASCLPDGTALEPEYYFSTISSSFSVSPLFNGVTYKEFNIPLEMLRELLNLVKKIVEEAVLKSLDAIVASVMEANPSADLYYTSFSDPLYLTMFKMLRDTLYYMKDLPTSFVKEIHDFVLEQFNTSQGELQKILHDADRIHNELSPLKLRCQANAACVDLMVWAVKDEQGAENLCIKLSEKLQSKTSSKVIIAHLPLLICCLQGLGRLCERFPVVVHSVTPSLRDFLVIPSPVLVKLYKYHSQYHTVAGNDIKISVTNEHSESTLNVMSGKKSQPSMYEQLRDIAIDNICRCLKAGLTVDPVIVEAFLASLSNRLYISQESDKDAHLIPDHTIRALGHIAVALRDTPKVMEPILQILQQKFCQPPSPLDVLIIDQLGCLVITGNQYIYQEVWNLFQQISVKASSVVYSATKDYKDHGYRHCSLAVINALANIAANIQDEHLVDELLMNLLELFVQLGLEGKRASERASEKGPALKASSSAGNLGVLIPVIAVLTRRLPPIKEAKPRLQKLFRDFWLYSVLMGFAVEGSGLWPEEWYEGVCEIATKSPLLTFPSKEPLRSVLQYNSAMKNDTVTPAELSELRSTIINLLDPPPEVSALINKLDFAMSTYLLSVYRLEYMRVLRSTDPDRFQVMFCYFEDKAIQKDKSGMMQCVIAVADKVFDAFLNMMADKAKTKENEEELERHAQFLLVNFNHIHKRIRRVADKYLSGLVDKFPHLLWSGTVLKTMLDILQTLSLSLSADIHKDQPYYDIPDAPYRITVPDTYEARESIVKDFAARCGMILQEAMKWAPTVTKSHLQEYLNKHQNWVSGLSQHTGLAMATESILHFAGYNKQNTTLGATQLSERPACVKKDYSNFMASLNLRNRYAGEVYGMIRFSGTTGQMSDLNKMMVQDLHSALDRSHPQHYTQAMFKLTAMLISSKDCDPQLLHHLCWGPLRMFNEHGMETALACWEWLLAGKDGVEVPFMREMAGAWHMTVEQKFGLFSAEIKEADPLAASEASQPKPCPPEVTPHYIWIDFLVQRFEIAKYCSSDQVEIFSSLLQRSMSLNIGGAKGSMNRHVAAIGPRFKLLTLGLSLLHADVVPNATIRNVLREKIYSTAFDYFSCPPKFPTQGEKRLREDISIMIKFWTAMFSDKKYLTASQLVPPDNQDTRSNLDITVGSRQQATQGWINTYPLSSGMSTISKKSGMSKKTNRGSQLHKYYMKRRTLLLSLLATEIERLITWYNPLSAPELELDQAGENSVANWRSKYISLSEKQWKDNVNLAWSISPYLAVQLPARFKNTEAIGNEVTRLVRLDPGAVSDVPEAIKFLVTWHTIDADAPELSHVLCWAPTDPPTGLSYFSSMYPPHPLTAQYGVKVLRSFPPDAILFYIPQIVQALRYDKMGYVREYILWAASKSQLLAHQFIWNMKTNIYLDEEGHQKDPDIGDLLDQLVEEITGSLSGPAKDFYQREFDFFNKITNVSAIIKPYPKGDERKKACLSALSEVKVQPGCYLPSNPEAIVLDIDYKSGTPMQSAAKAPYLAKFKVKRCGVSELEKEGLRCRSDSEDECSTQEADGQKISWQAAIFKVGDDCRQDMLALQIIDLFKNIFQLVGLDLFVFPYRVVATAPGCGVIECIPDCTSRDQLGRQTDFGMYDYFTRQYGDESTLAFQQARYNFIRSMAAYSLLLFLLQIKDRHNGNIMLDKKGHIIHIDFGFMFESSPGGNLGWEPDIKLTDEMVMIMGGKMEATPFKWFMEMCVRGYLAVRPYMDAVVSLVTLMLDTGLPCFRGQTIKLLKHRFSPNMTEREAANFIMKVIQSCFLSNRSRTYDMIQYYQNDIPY

For `COc1ccc(-c2cnc3c(N4CC[C@@H](NC(C)=O)C4)cc(C)nn23)cc1OC`, in data set [1], the Parent compound remaining is reported as 53%. For the same compound, the Stability in data set [2] is listed as 28%. The remaining at 1 h, 1 µM in data set [3] and in data set [4] was > 95% each time.

For `COc1ccc(-c2c(C)nc3c(N4CC[C@@H](NS(=O)(=O)C5CC5)C4)cc(C)nn23)cc1OC`, in [1], the Parent compound remaining is reported as 95%. In addition, the Stability in data set [2] stood at 111%. Also, the remaining at 1 h, 1 µM in data set [3] and in data set [4] was > 95% in each case.

As for `CCCCCC(=O)N[C@@H]1CCN(c2cc(C)nn3c(-c4ccc(OC)c(OC)c4)c(C)nc23)C1`, in data set [1], the Parent compound remaining was 52%. Also, in [2], the Stability was found to be 88%. For the same compound, the remaining at 1 h, 1 µM in data set [3] and in data set [4] was > 95% throughout.

Turning to `COc1ccc(-c2c(C)nc3c(N4CC[C@@H](NS(=O)(=O)c5ccc(C(F)(F)F)cc5)C4)cc(C)nn23)cc1OC`, the Parent compound remaining in [1] is 15%. For the same compound, the Stability in data set [2] was determined as 61%. For the same compound, the remaining at 1 h, 1 µM in data set [3] and in [4] was > 95% each time.

Usually pIC50 stands for the negative decadic logarithm of the IC50, by convention in mol/L. For the compound `COc1ccc(-c2c(C)nc3c(NCCNC(C)=O)cc(C)nn23)cc1OC`, the pIC50 in [5] is < 5.00. In [6], the inhibition result was “inactive”. The Activity entry in data set [7], in data set [8], in [9] and in [10] was “Non-Toxic” each time.

Turning to `COc1ccc(-c2scc3c(N4CC[C@@H](NC(C)=O)C4)nc(C)nc23)cc1OC`, the pIC50 in [5] was < 4.00. The remaining at 1 h, 1 µM in data set [3] and in [4] was > 95% throughout.

Consider `COc1ccc(-c2c(C)oc3c(N4CC[C@@H](NC(C)=O)C4)cc(C)nc23)cc1OC`, for which the pIC50 in data set [5] is < 4.00. The remaining at 1 h, 1 µM in [3] and in [4] was > 95% throughout.

Take `CC(=O)N[C@@H]1CCN(c2cc(C)nn3c(-c4cccs4)c(C)nc23)C1`: in data set [1], the Parent compound remaining was found to be 28%. Besides, in data set [2], the Stability came out at 50%. In addition, the remaining at 1 h, 1 µM in [3] and in [4] was > 95% in each case.

Consider `COc1ccc(-c2c(C)nc3c(N4CC[C@H](NC(C)=O)C4)cc(C)nn23)cc1OC`, for which the pIC50 in data set [11] was < 5.00. In addition, in [6], the inhibition result is “inactive”. In addition, the Activity entry in [7], in data set [8], in [9] and in data set [10] was “Non-Toxic” throughout.

In the case of `COc1ccc(-c2c(C)nc3c(N4CCCC4)cc(C)nn23)cc1OC`, the Parent compound remaining in [1] worked out at 1%. For the same compound, the Stability in data set [2] came out at 58%. For the same compound, the remaining at 1 h, 1 µM in [3] and in [4] was > 95% throughout.

Regarding `COc1ccc(-c2c(C)nc3c(N4CC[C@@H](NC(C)=O)C4)cc(C)nn23)cc1OC`, the remaining at 1 h, 1 µM in data set [3] and in [4] was > 95% each time. In addition, the pIC50 in [11] is < 5.00. The inhibition result in data set [6] was “inactive”. For the same compound, the Activity entry in [7], in data set [8], in [9] and in data set [10] was “Non-Toxic” each time.

Consider `COc1ccc(-c2c(C)nc3c(N4CC[C@@H](NS(=O)(=O)c5cccs5)C4)cc(C)nn23)cc1OC`, for which the Parent compound remaining in [1] was determined as 78%. The Stability in data set [2] came to 95%. Moreover, the remaining at 1 h, 1 µM in data set [3] and in data set [4] was > 95% throughout.

Consider `COc1ccc(-c2c(C)nc3c(N4CC[C@@H](SC(C)=O)C4)cc(C)nn23)cc1OC`, for which, in [1], the Parent compound remaining was 8%. Besides, in data set [2], the Stability was 11%. Besides, the remaining at 1 h, 1 µM in data set [3] and in data set [4] was > 95% each time.

Take `COc1ccc(-c2c(C)nc3c(N4CC[C@@H](NS(=O)(=O)c5ccc(C(C)=O)cc5)C4)cc(C)nn23)cc1OC`: the Parent compound remaining in data set [1] was determined as 5%. Further, the Stability in [2] was found to be 12%. For the same compound, the remaining at 1 h, 1 µM in [3] and in [4] was > 95% in each case.

In the case of `COc1ccc(-c2c(C)nc3c(N4CC[C@@H](NS(=O)(=O)c5ccc(C)cc5)C4)cc(C)nn23)cc1OC`, in [1], the Parent compound remaining stood at 2%. The Stability in [2] is given as 29%. Also, the remaining at 1 h, 1 µM in data set [3] and in data set [4] was > 95% each time.

Take `COc1ccc(-n2c(C)nc3c(N4CC[C@@H](NC(C)=O)C4)nc(C)nc32)cc1OC`: the pIC50 in [5] was < 4.00. For the same compound, the Parent compound remaining in [1] amounted to 104%. Besides, the remaining at 1 h, 1 µM in [3] and in data set [4] was > 95% throughout.

For the compound `COc1ccc(-c2cnc3c(N4CC[C@@H](NC(C)=O)C4)ccnn23)cc1OC`, the Parent compound remaining in [1] was found to be 68%. For the same compound, the Stability in [2] is 92%. Moreover, the remaining at 1 h, 1 µM in data set [3] and in [4] was > 95% throughout.

Consider `COc1ccc(-c2c(C)nc3c(N4CC[C@@H](NC(=O)Nc5ccccc5)C4)cc(C)nn23)cc1OC`, for which the Parent compound remaining in data set [1] is listed as 87%. Besides, the Stability in [2] was 90%. Also, the remaining at 1 h, 1 µM in data set [3] and in data set [4] was > 95% in each case.

Regarding `COc1ccc(-c2c(C)nc3c(N4CC[C@@H](NS(=O)(=O)c5ccc(Cl)cc5)C4)cc(C)nn23)cc1OC`, the Parent compound remaining in [1] stood at 7%. The Stability in data set [2] is recorded as 32%. The remaining at 1 h, 1 µM in data set [3] and in data set [4] was > 95% in each case.
